Experimental data gathered from unrelated publications.
Protocols differ between the studies behind these lines.
Target: 5'-AMP-activated protein kinase catalytic subunit alpha-1 (PRKAA1, Homo sapiens, UniProt Q13131)
Technique: competition with immobilised ligand

Compound | effect on | tested at | remaining binding [%]
O=C(NCC1CCOCC1)c1n[nH]cc1NC(=O)c1c(F)cccc1F | binding | 1 µM | 93
c1cncc(-c2cccc(Nc3nccc(NC4CCCCC4)n3)c2)c1 | binding | 10 µM | 15
O=C(NCCCN1CCOCC1)c1ccc(Nc2ncc(Cl)c(-c3ccc(Cl)s3)n2)cc1 | binding | 1 µM | 15
CC(C)CC(=O)N1CCc2nc(-c3ccc(Br)cc3)nc(N(C)Cc3ccccc3)c2C1 | cell-free assay | 0.1 µM | 100
C[C@H]1CCN(c2nccc(-c3cnn4ncccc34)n2)C1 | binding | 1 µM | 93
CS(=O)(=O)c1cc(C2(NC(=O)c3cncc4c3cnn4-c3ccc(F)cc3)CC2)ccn1 | cell-free assay | 1 µM | 99
c1cnn2ncc(-c3ccnc(N4CCC45COC5)n3)c2c1 | binding | 1 µM | 92
NS(=O)(=O)c1cc(NC(=O)C2(c3ccccc3Cl)CC2)ccc1Oc1cccc(Cl)c1 | cell-free assay | 1 µM | 80
COc1ccnn2ncc(-c3ccnc(N(C)C)n3)c12 | binding | 1 µM | 97
O=C(NCCCN1CCOCC1)c1ccc(Nc2nccc(-c3cc4ccccc4s3)n2)cc1 | binding | 1 µM | 42
Cc1cnn2ncc(-c3ccnc(N(C)C)n3)c2c1 | binding | 1 µM | 93
O=C(c1ccc(Nc2ncc(Cl)c(-c3cc4ccccc4s3)n2)cc1)N1CCC(N2CCCC2)CC1 | binding | 1 µM | 5.7
C=CC(=O)N1CCC(C(=O)NCC(=O)N2CCN(c3nc(-c4cnc(N)nc4C(F)F)nc(N4CCOCC4)n3)CC2)CC1 | binding | 1 µM | 97
CNC(=O)[C@@H]1CC[C@@H](n2c(-c3ccc4cnccc4c3)nc3ccc(C(=O)NCc4cccc(C(N)=O)c4)cc32)C1 | binding | 1 µM | 84
C[C@@H](c1ccc(-n2cnc3c(N)ncnc32)cc1)N1CCc2nn(C)c(Cc3ccccc3)c2C1=O | binding | 0.1 µM | 95
CN(C)C(=O)Cn1cc(-c2nc(C3(c4ccc(-c5cnc(N)nc5)cc4)CC3)no2)cn1 | cell-free assay | 1 µM | 98
N[C@H]1CCN(c2nccc(-c3cnn4ncccc34)n2)C1 | binding | 1 µM | 100
O=S(=O)(NC1CCC(c2cc(F)ccc2F)(S(=O)(=O)c2ccc(Cl)cc2)CC1)C(F)(F)F (stereo not drawn) | cell-free assay | 1 µM | 100
COc1cnc(Nc2cccc(S(N)(=O)=O)c2)nc1N1CCN(c2ccccc2)C(=O)C1 | binding | 1 µM | 100
CS(=O)(=O)NCC[C@H](NC(=O)c1cncc2c1cnn2-c1ccc(F)cc1)c1ccnc(S(C)(=O)=O)c1 | cell-free assay | 1 µM | 100
CN(C)c1ncc(F)c(-c2cnn3ncccc23)n1 | binding | 1 µM | 48
